Measured values from different studies.
Compare with care: the assays were run in different laboratories.
CDK4: Cyclin-dependent kinase 4 (CDK4, Homo sapiens, UniProt P11802)
CDK4 with cyclin D3: Cyclin-dependent kinase 4, with cyclin D3 (CDK4, Homo sapiens, UniProt P11802)
CDK4 with cyclin D1: Cyclin-dependent kinase 4, with cyclin D1 (CDK4, Homo sapiens, UniProt P11802)

O=C1CCc2cc(Nc3cc(OC4CCOCC4)c([N+](=O)[O-])cc3Cl)ccc2N1  remaining binding (CDK4; cell-free assay, competition with immobilised ligand; 1 µM): 81%
CN(C)c1nccc(-c2cnc3ncccn23)n1  remaining binding (CDK4 with cyclin D3; binding; 1 µM): 48%
C[C@@H](c1ccc(-n2cnc3c(N)ncnc32)cc1)N1CCc2nn(C)c(Cc3ccccc3)c2C1=O  remaining binding (CDK4 with cyclin D1; binding, competition with immobilised ligand; 0.1 µM): 73%
c1cncc(-c2cccc(Nc3nccc(NC4CCCCC4)n3)c2)c1  remaining binding (CDK4 with cyclin D1; binding, competition with immobilised ligand; 10 µM): 100%
c1cnn2ncc(-c3ccnc(N4CCC45COC5)n3)c2c1  remaining binding (CDK4; binding; 1 µM): 78%
C=CC(=O)N1CCC(C(=O)NCC(=O)N2CCN(c3nc(-c4cnc(N)nc4C(F)F)nc(N4CCOCC4)n3)CC2)CC1  remaining binding (CDK4 with cyclin D1; binding, competition with immobilised ligand; 1 µM): 83%
Cc1cnc(Nc2ccc(C(=O)N3CCC(N4CCCC4)CC3)cc2)nc1-c1cc2ccccc2s1  remaining binding (CDK4 with cyclin D1; binding, competition with immobilised ligand; 1 µM): 1.7%
O=C(Nc1c[nH]nc1C(=O)NC1CCNCC1)c1cc(F)cc(F)c1  remaining binding (CDK4 with cyclin D1; binding, competition with immobilised ligand; 1 µM): 66%
C[C@H]1CCN(c2nccc(-c3cnn4ncccc34)n2)C1  remaining binding (CDK4; binding; 1 µM): 95%
CCCCN(CCCC)C(=O)CN1C[C@@H](c2cc(OC)c3c(c2)OCO3)[C@H](C(=O)O)[C@H]1CC(C)(C)CCC  remaining binding (CDK4; cell-free assay, competition with immobilised ligand; 1 µM): 100%
CN(c1nccc(-c2cnn3ncccc23)n1)C1CC1  remaining binding (CDK4; binding; 1 µM): 100%
CC(C)(O)c1cncc(-c2nc3ccc(F)cc3n2C2CC2)c1  remaining binding (CDK4 with cyclin D1; cell-free assay, competition with immobilised ligand; 1 µM): 100%
O=C(NCCCN1CCOCC1)c1ccc(Nc2nccc(-c3cc4ccccc4s3)n2)cc1  remaining binding (CDK4 with cyclin D3; binding, competition with immobilised ligand; 1 µM): 72%
N[C@H]1CCN(c2nccc(-c3cnn4ncccc34)n2)C1  remaining binding (CDK4; binding; 1 µM): 75%
COc1ncc2cc3ccccc3nc2c1C#N  remaining binding (CDK4 with cyclin D1; cell-free assay, competition with immobilised ligand; 5 µM): 82%
CN(C)c1nccc(-c2cnn3ncccc23)n1  remaining binding (CDK4 with cyclin D3; binding; 1 µM): 100%
O=C(NCC1CCOCC1)c1n[nH]cc1NC(=O)c1c(F)cccc1F  remaining binding (CDK4 with cyclin D3; binding, competition with immobilised ligand; 1 µM): 20%
FC(F)(F)Oc1cccc(-c2cnc3ccc(-c4ccncc4)nn23)c1  remaining binding (CDK4; cell-free assay, competition with immobilised ligand; 5 µM): 81%
CC(C)CC(=O)N1CCc2nc(-c3ccc(Br)cc3)nc(N(C)Cc3ccccc3)c2C1  remaining binding (CDK4 with cyclin D3; cell-free assay, competition with immobilised ligand; 0.1 µM): 100%
O=C(NCCCN1CCOCC1)c1ccc(Nc2ncc(Cl)c(-c3ccc(Cl)s3)n2)cc1  remaining binding (CDK4 with cyclin D3; binding, competition with immobilised ligand; 1 µM): 8.4%
COc1cnc(Nc2cccc(S(N)(=O)=O)c2)nc1N1CCN(c2ccccc2)C(=O)C1  remaining binding (CDK4; binding, competition with immobilised ligand; 1 µM): 99%
Nc1ncc2c(n1)-c1c([nH]c3ccc(C#CC4CC4)cc13)CCCC2  remaining binding (CDK4 with cyclin D3; binding, competition with immobilised ligand; 1 µM): 93%
O=C(c1ccc(Nc2ncc(Cl)c(-c3ccc(Cl)s3)n2)cc1)N1CCC(N2CCCC2)CC1  remaining binding (CDK4; binding, competition with immobilised ligand; 1 µM): 1.3%
CNC(=O)[C@@H]1CC[C@@H](n2c(-c3ccc4cnccc4c3)nc3ccc(C(=O)NCc4cccc(C(N)=O)c4)cc32)C1  remaining binding (CDK4; binding, competition with immobilised ligand; 1 µM): 100%
O=C(c1ccc(Nc2ncc(Cl)c(-c3cc4ccccc4s3)n2)cc1)N1CCC(N2CCCC2)CC1  remaining binding (CDK4; binding, competition with immobilised ligand; 1 µM): 21%
FC(F)(F)c1ccc2c(c1)nc(-c1cccnc1)n2C1CC1  remaining binding (CDK4 with cyclin D1; cell-free assay, competition with immobilised ligand; 1 µM): 100%
COc1cnc(Nc2cccc(S(N)(=O)=O)c2)nc1N1CCN(c2ccccc2)CC1  remaining binding (CDK4 with cyclin D3; binding, competition with immobilised ligand; 1 µM): 93%
Cc1cnn2ncc(-c3ccnc(N(C)C)n3)c2c1  remaining binding (CDK4 with cyclin D1; binding; 1 µM): 84%
C[C@H](c1ccc(F)cc1)N(Cc1cccc(C(=O)O)c1)C(=O)c1cnc2ccccc2c1  remaining binding (CDK4 with cyclin D1; cell-free assay, competition with immobilised ligand; 1 µM): 100%
O=C(c1ccc(Nc2nccc(-c3cc4ccccc4s3)n2)cc1)N1CCC(N2CCCC2)CC1  remaining binding (CDK4 with cyclin D1; binding, competition with immobilised ligand; 1 µM): 25%
O=C(O)c1cc(-c2ccc(C3CCNCC3)cc2)c2ccc(-c3ccc(C(F)(F)F)cc3)cc2c1  remaining binding (CDK4 with cyclin D3; cell-free assay, competition with immobilised ligand; 1 µM): 100%
CN(C)c1ncc(F)c(-c2cnn3ncccc23)n1  remaining binding (CDK4; binding; 1 µM): 100%
COc1cc(-c2cn(C3CCc4ccccc4N(CC(F)(F)F)C3=O)nn2)ccc1-n1ccc(C)n1 (stereo not shown)  remaining binding (CDK4; cell-free assay, competition with immobilised ligand; 1 µM): 53%
CCN1CCN(Cc2ccc(C(=O)Nc3ccc(C)c(Oc4ccc5c(c4)CC(=O)N5)c3)cc2C(F)(F)F)CC1  remaining binding (CDK4 with cyclin D3; binding, competition with immobilised ligand; 1 µM): 100%
